Screening data as filed in PubChem.
RGS4 inh: RGS4 inhibitors, primary screen, cell-based, HEK293 M3R inducible RGS4, calcium flux | Regulator of G-protein signaling 4 (Homo sapiens), P49798 | B-score at 10 µM | Fluo-4 calcium flux; hits give high values; triggered by carbachol at its EC20 | actives 0.45% (n = 310,000);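 active = B-score, a plate-corrected calcium signal, over three deviations above library mean, with baseline fluorescence within five deviations of library mean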;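 note: RGS4 expression induced by doxycycline in cells with stable M3 receptor; B-score is computed from the integrated fluorescence ratio over baseline after carbachol; higher B-score means a larger calcium signal and so more RGS4 inhibition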
Target sequence (P49798 whole entry, looked up): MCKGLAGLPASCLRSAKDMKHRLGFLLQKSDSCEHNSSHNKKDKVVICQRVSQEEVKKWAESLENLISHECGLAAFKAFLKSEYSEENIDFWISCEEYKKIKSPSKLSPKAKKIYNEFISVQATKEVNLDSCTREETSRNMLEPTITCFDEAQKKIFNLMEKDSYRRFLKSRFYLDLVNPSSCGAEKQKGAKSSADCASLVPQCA
RGS4 pot: RGS4 potentiators or activators, primary screen, cell-based, HEK293 M3R inducible RGS4, calcium flux; carbachol calcium flux Fluo4; hits give low values; B-score at 10 µM; actives 0.92% (n = 310,000);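 active = B-score of the integrated calcium signal more than 4 SD below the library mean, with starting fluorescence not abnormally high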;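 note: negative B-score means reduced calcium response which marks RGS4 activation or potentiation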
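System: HEK293 FlpIn-TREx cells, stable M3R, doxycycline-inducible RGS4. Timing: overnight RGS4 induction, 30 min dye load 37 °C, 20 min compound RT. Also added: carbachol, ECmax concentration. Measured by: Fluo4 fluorescence kinetic imaging of calcium. Evaluation: integrated calcium ratio converted to B score.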
MrgX1 antag: antagonists of human MrgX1 receptor, primary screen, HEK293 cells, Fluo-4 calcium flux; B-score at 10 µM; Mas-related G-protein coupled receptor member X1 (Homo sapiens), Q96LB2; actives 1.3% (n = 310,000); BAM8-22 antagonism; hits give low values;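 active = calcium-response B-score plate-corrected more than 3 library SD below zero, starting fluorescence within 5 deviations, no agonist response on first addition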;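 note: peak minus trough fluorescence over baseline after final BAM8-22 challenge near maximal dose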
Target sequence (Q96LB2 whole entry, looked up): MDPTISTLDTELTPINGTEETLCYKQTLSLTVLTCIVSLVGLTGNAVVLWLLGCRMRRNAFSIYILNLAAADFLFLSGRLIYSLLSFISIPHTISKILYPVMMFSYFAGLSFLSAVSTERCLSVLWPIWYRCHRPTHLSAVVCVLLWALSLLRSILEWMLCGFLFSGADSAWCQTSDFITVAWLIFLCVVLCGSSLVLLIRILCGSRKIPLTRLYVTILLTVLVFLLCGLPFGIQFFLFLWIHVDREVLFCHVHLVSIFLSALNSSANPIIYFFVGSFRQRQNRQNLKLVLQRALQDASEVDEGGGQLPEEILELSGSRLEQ
MrgX1 allo act: positive allosteric modulators of MrgX1, primary screen, HEK293 cells, Fluo-4 calcium flux; FDSS; hits give high values; Mas-related G-protein coupled receptor member X1 (Homo sapiens), Q96LB2; actives 0.63% (n = 310,000); B-score at 10 µM;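 active = plate-corrected calcium response at least 3 library SD above typical, normal starting fluorescence, not activating the receptor alone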;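 note: compound read alongside a low EC10 to EC30 dose of BAM8-22 agonist; peak minus trough fluorescence over baseline measured at the second addition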
MrgX1 agonist: agonists of human MrgX1 receptor, primary screen, HEK293 cells, Fluo-4 calcium flux; Mas-related G-protein coupled receptor member X1 (Homo sapiens), Q96LB2; Fluo-4 calcium fluorescence, agonist mode; hits give high values; B-score at 10 µM; actives 0.44% (n = 310,000); AID 588627, 2011;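 active = calcium response B-score plate-corrected fluorescence ratio at least 3 library SD, with starting fluorescence B-score inside 5 SD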
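Material: HEK293 cells stably expressing human MrgX1 receptor | Quantity: 15,000 cells per well | Times: Cells plated overnight, dye loaded 0.5 h 37 °C, 0.5 h room temperature | Measured by: Kinetic Fluo-4 NW fluorescence of intracellular calcium | Control set: Positive and negative controls per plate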
A number is an active result. Sampled rows, rich in hits. Any-hit rate of the full collection: about 3.5%.

Results for COc1ccc(NC(=O)c2ccccc2NS(C)(=O)=O)cc1OC ?
RGS4 inh: inactive; RGS4 pot: inactive; MrgX1 antag: inactive; MrgX1 allo act: inactive; MrgX1 agonist: inactive

Results for O=C(NCCc1ccc(F)cc1)C(=O)NCC1CCCN1S(=O)(=O)c1cccs1 (centres undefined) ?
RGS4 inh: inactive; RGS4 pot: -7.18; MrgX1 antag: inactive; MrgX1 allo act: inactive; MrgX1 agonist: inactive

What do the screens show for `O=[N+]([O-])c1cc([N+](=O)[O-])c(Oc2cccc(Cl)c2Cl)cc1NN1CCCCC1`?
RGS4 inh: inactive; RGS4 pot: -8.2; MrgX1 antag: inactive; MrgX1 allo act: inactive; MrgX1 agonist: inactive

What do the screens show for `O=C1CC(c2ccccc2)CC(O)=C1C=NCc1ccc(Cl)c(Cl)c1` (centres undefined)?
RGS4 inh: inactive; RGS4 pot: inactive; MrgX1 antag: inactive; MrgX1 allo act: inactive; MrgX1 agonist: inactive

How did O=C1/C(=C\c2cc(Br)cc(Br)c2O)SC(=S)N1Cc1ccccc1 do in these assays?
RGS4 inh: inactive; RGS4 pot: inactive; MrgX1 antag: -6.1; MrgX1 allo act: inactive; MrgX1 agonist: inactive

Results for CC1=NNC(=O)/C1=C\c1cn(-c2ccccc2)nc1-c1ccc(Cl)cc1 ?
RGS4 inh: inactive; RGS4 pot: inactive; MrgX1 antag: inactive; MrgX1 allo act: inactive; MrgX1 agonist: inactive

What do the screens show for `COc1cc2ccccc2cc1C(=O)Nc1ccccc1N1CCCC1`?
RGS4 inh: inactive; RGS4 pot: -7.3; MrgX1 antag: inactive; MrgX1 allo act: inactive; MrgX1 agonist: inactive

What do the screens show for `CCOc1ccc(NS(=O)(=O)c2ccc(C(=O)NCC(c3cccs3)N3CCOCC3)cc2)cc1` (centres undefined)?
RGS4 inh: inactive; RGS4 pot: inactive; MrgX1 antag: -6.54; MrgX1 allo act: inactive; MrgX1 agonist: inactive

How did C/C(=N\NC(=O)c1cccc(Cl)c1)C1C(=O)c2ccccc2C1=O do in these assays?
RGS4 inh: inactive; RGS4 pot: inactive; MrgX1 antag: inactive; MrgX1 allo act: 18; MrgX1 agonist: inactive

How did Cc1cccc(C)c1NC(=O)C1CCCN1S(=O)(=O)c1ccc2c(c1)n(C)c(=O)c(=O)n2C (centres undefined) do in these assays?
RGS4 inh: inactive; RGS4 pot: inactive; MrgX1 antag: inactive; MrgX1 allo act: inactive; MrgX1 agonist: inactive

How did O=C1CCCN1CC(=O)N1CCCC(Nc2cccc(F)c2)C1 (centres undefined) do in these assays?
RGS4 inh: inactive; RGS4 pot: inactive; MrgX1 antag: inactive; MrgX1 allo act: inactive; MrgX1 agonist: inactive

Results for Cc1cc[n+](C(C)C(=O)c2ccc(-c3ccccc3)cc2)cc1 (centres undefined) ?
RGS4 inh: inactive; RGS4 pot: -9.4; MrgX1 antag: inactive; MrgX1 allo act: inactive; MrgX1 agonist: inactive

Results for CCOc1ccc(C(=O)Nc2cc(-c3nc4ccccc4[nH]3)ccc2C)cc1[N+](=O)[O-] ?
RGS4 inh: inactive; RGS4 pot: -7.08; MrgX1 antag: inactive; MrgX1 allo act: inactive; MrgX1 agonist: inactive

Results for CCSC1(SCC)N=C(N)C2(C#N)C(c3ccc(F)cc3)C12C#N (centres undefined) ?
RGS4 inh: inactive; RGS4 pot: inactive; MrgX1 antag: inactive; MrgX1 allo act: inactive; MrgX1 agonist: 29

What do the screens show for `Cc1cc(Cl)ccc1Oc1ncnc2oc(-c3ccccc3)cc12`?
RGS4 inh: inactive; RGS4 pot: inactive; MrgX1 antag: inactive; MrgX1 allo act: 12; MrgX1 agonist: inactive

How did COc1ccccc1N(CC(=O)NCCSCc1cccc(C)c1)S(=O)(=O)c1ccccc1 do in these assays?
RGS4 inh: inactive; RGS4 pot: -8.6; MrgX1 antag: inactive; MrgX1 allo act: inactive; MrgX1 agonist: inactive

What do the screens show for `CCn1nc(C(=O)Nc2ccccc2N2CCCC2)c2ccccc2c1=O`?
RGS4 inh: inactive; RGS4 pot: -8.7; MrgX1 antag: inactive; MrgX1 allo act: 12; MrgX1 agonist: inactive

What do the screens show for `Cc1cc(/C=C2/NC(=O)NC2=O)c(C)n1-c1ccncc1`?
RGS4 inh: inactive; RGS4 pot: inactive; MrgX1 antag: inactive; MrgX1 allo act: 6.7; MrgX1 agonist: inactive

What do the screens show for `c1coc(C2Nc3cccc4cccc(c34)N2)c1`?
RGS4 inh: 7.23; RGS4 pot: inactive; MrgX1 antag: inactive; MrgX1 allo act: inactive; MrgX1 agonist: inactive

How did O=C1CC(N2CCN(c3ccccc3)CC2)C(=O)N1c1cccc(Br)c1 (centres undefined) do in these assays?
RGS4 inh: inactive; RGS4 pot: inactive; MrgX1 antag: inactive; MrgX1 allo act: inactive; MrgX1 agonist: inactive

What do the screens show for `N/C(=N\OC(=O)COc1ccc([N+](=O)[O-])cc1)c1ccncc1`?
RGS4 inh: inactive; RGS4 pot: inactive; MrgX1 antag: inactive; MrgX1 allo act: inactive; MrgX1 agonist: inactive

Results for CC(C)Oc1ccc(CSC(=N)N)cc1 ?
RGS4 inh: inactive; RGS4 pot: inactive; MrgX1 antag: inactive; MrgX1 allo act: inactive; MrgX1 agonist: inactive

Results for COc1ccc(CCNC(=O)CCC(=O)NC2CCCC(C)C2C)cc1OC (centres undefined) ?
RGS4 inh: inactive; RGS4 pot: inactive; MrgX1 antag: inactive; MrgX1 allo act: inactive; MrgX1 agonist: inactive

How did CCCC(=O)C1=C(O)C(C(=O)OC)C(C)(C)CC1=NCCc1ccccc1 (centres undefined) do in these assays?
RGS4 inh: inactive; RGS4 pot: inactive; MrgX1 antag: inactive; MrgX1 allo act: inactive; MrgX1 agonist: inactive

How did CN(C)CC(C)(C)CNC(C(=O)Nc1ccc(Cl)cc1C(F)(F)F)c1ccccc1 (centres undefined) do in these assays?
RGS4 inh: inactive; RGS4 pot: inactive; MrgX1 antag: inactive; MrgX1 allo act: inactive; MrgX1 agonist: inactive

How did CN(C)/C=C1/C(=O)N(c2ccc([N+](=O)[O-])cc2)N=C1c1ccccc1 do in these assays?
RGS4 inh: inactive; RGS4 pot: inactive; MrgX1 antag: inactive; MrgX1 allo act: inactive; MrgX1 agonist: 34.8

What do the screens show for `COc1ccc(N(CC(=O)NCCSCc2ccccc2C)S(=O)(=O)c2ccccc2)cc1`?
RGS4 inh: inactive; RGS4 pot: -7.8; MrgX1 antag: inactive; MrgX1 allo act: inactive; MrgX1 agonist: inactive

What do the screens show for `COC(=O)c1c(NC(=O)Cc2ccccc2)sc(C)c1C`?
RGS4 inh: inactive; RGS4 pot: inactive; MrgX1 antag: inactive; MrgX1 allo act: inactive; MrgX1 agonist: inactive

How did O=C(Nc1ccc2nccnc2c1)Nc1ccccc1Cl do in these assays?
RGS4 inh: inactive; RGS4 pot: inactive; MrgX1 antag: inactive; MrgX1 allo act: inactive; MrgX1 agonist: inactive
